Activity calls are given as the source filed them. No cut-off for these calls is given here.

Consider 48 compounds from ChEMBL document CHEMBL1138243, “Design of mechanism-based inhibitors of transthyretin amyloidosis: studies with biphenyl ethers and new structural templates” (J Med Chem, 2007).

Assay [1] concerns the target T1, Transthyretin (Homo sapiens, UniProt P02766). Briefly: Inhibition of transthyretin fibril formation at pH 4.4 at 50 uM. Type of assay: functional. Details: scale not given: the % may be the effect or the level left.
Assay [2] has as its target T1, Transthyretin. As to the kind of experiment: Inhibition of transthyretin fibril formation assessed as turbidity at 21.6 uM at pH 4.4 after 3 hrs. The class given is functional. In outline: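 Kinetics run with 7.2 µM TTR plus 21.6 µM inhibitor at pH 4.4, 37 °C. Turbidity at 340 nm was followed for 3 h. Initial fibrillization rate came from the linear slope of A340 versus time. Three experiments in triplicate.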

Assay [3] addresses T1, Transthyretin. As to the kind of experiment: Inhibition of transthyretin amyloidosis assessed as fibril formation at 7.2 uM at pH 4.4 relative to control. Also on record: scale not given: the % may be the effect or the level left. Type of assay: functional. In outline:
(§1)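 WT TTR tetramer (7.2 µM) in pH 7 phosphate/KCl/EDTA was preincubated 1 h at 25 °C with inhibitor (7.2 or 21.6 µM; 1:1 or 1:3) in 1% DMSO. It was then diluted with pH 4.4 acetate/KCl/EDTA buffer and held stagnant 72 h at 37 °C. Turbidity was read at 340 nm as % fibril formation versus untreated (100%). Mean of five experiments.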

Assay [4] has as its target T1, Transthyretin. As to the kind of experiment: Inhibition of transthyretin amyloidosis assessed as fibril formation at 21.6 uM at pH 4.4 relative to control. Also on record: scale not given: the % may be the effect or the level left. The class given is functional. In short, it runs like this: as §1
The target of assay [5] is T1, Transthyretin. Briefly: Stabilization of urea-induced transthyretin dissociation at 5.4 uM at pH 7.2 after 1 hr relative to control.
Assay [6] addresses T1, Transthyretin. Briefly: Inhibition of transthyretin fibril formation at pH 4.4 at 100 uM. The class given is functional. In short, it runs like this: (§2)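 Library screen of acid-mediated TTR fibril formation at pH 4.4 with inhibitor at 100 µM. TTR was at 7.2 µM.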
The target in assay [7] is T1, Transthyretin. Briefly: Stabilization of urea-induced transthyretin dissociation at 5.4 uM at pH 7.2 after […] relative to control.
Assay [8] is described as follows: Cytotoxicity against TTR-induced […] cells assessed as viability at 50 uM after 72 hrs. Type of assay: functional. The note with it: Mus musculus, N2a, read-out: Activity.
Assay [9] has as its system Neuro2a. Briefly: Cytotoxicity against […] cells at 50 uM. The note with it: Mus musculus. Type of assay: functional, cell-based.
In assay [10] the target is T1, Transthyretin. As to the kind of experiment: Inhibition of fibril elongation of preformed transthyretin at […] after 72 hrs by turbidity assay. Type of assay: functional.
Assay [11] has as its target T1, Transthyretin. As to the kind of experiment: Inhibition of transthyretin amyloidosis assessed as fibril formation pH 4.4 at 100 uM. The class given is functional. In outline: as §2

Usually inhibition stands for the share of the control response that was lost under treatment. For the compound `Oc1cc(Cl)ccc1Oc1ccc(Cl)cc1Cl`, the Activity is 41% in assay [1], 75% in assay [3], 66% in assay [4] and 47% in [5]. Besides, in [2], the inhibition came to 62%.

As for `COc1cc(C=O)ccc1Oc1ccc([N+](=O)[O-])cc1[N+](=O)[O-]`, the Activity in assay [1] was determined as 66%.

Take `COc1cc(CCl)ccc1Oc1ccc([N+](=O)[O-])cc1[N+](=O)[O-]`: the Activity in assay [1] amounted to 79%.

As for `COc1cc(C(=O)O)ccc1Oc1ccc([N+](=O)[O-])cc1[N+](=O)[O-]`, the Activity in [1] turned out to be 48%.

With `Oc1ccccc1-c1nnc(S)o1`, the inhibition was 86.2% in [6] and greater than 80% in assay [2]. For the same compound, the Activity is less than 5% in assay [7], “Not toxic” in assay [9], 21% in assay [3] and 0% in [4]. In addition, the viability at 50 µM in assay [8] is 86%. In [10], the result was Active. Moreover, the percent fibril formation relative to control in assay [11] was determined as 13.8%.

For the compound `COc1cc(CO)ccc1Oc1ccc([N+](=O)[O-])cc1[N+](=O)[O-]`, the Activity in assay [1] is 28%.

For the compound `COc1cc(CO)ccc1Oc1ccc([N+](=O)[O-])cc1`, in assay [1], the Activity turned out to be 89.5%.

`COc1cc(CO)ccc1Oc1ccccc1` yielded an Activity in assay [1] of 61.2%.

In the case of `O=Cc1ccc(Oc2ccc(Cl)cc2Cl)c(O)c1`, the Activity in assay [1] is 0%; in [7], less than 5%; in assay [9] it was “Not toxic”; in assay [3], 0%; in assay [4], 0%. For the same compound, in assay [8], the viability at 50 µM was determined as 86%. Besides, the inhibition in assay [2] is greater than 80%. Besides, in assay [10], the result was Active.

`COc1cc(CCl)ccc1Oc1ccc(Cl)cc1Cl`: the Activity in assay [1] was 0%; in [7] it was less than 5%; in assay [9] it was “Not toxic”; in assay [3], 26%; in assay [4], 0%. The viability at 50 µM in assay [8] amounted to 86%. For the same compound, the inhibition in [2] was greater than 80%. For the same compound, the outcome in [10] was Active.

As for `N[C@H](Cc1cc(I)c(Oc2cc(I)c(O)c(I)c2)c(I)c1)C(=O)O`, in assay [2], the inhibition turned out to be 75%. Besides, the figures for the Activity in assay [3], in assay [4] and in assay [5] were 48%, 7% and 27%, respectively.

As to `Oc1cc(CCl)ccc1Oc1ccc(Cl)cc1Cl`, the Activity in [1] is 0%; in [7] it was less than 5%; in [9] it was “Not toxic”; in assay [3], 5%; in [4] it was 0%. Also, the viability at 50 µM in assay [8] was found to be 86%. For the same compound, the inhibition in assay [2] is greater than 80%.

Regarding `COc1cc(C=O)ccc1Oc1ccccc1`, the Activity in [1] was 0%; in assay [7], less than 5%; in assay [9], “Not toxic”; in assay [3] it was 12%; in [4], 0%. For the same compound, the viability at 50 µM in assay [8] came out at 86%. For the same compound, the inhibition in [2] was greater than 80%. In assay [10], the result was Active.

Regarding `COc1cc(COC(C)=O)ccc1Oc1ccc([N+](=O)[O-])cc1[N+](=O)[O-]`, the Activity in [1] stood at 69%.

In turn, `O=Cc1ccc(Oc2ccc([N+](=O)[O-])cc2[N+](=O)[O-])c(O)c1` showed an Activity in assay [1] of 40.5%.

Turning to `O=C1/C(=C/c2ccc(Cl)cc2Cl)SC(=S)N1c1ccc(O)cc1`, in assay [6], the inhibition came out at 0%. In assay [11], the percent fibril formation relative to control is 291%.

On to `COC(=O)c1sc(=S)n(-c2ccc(Cl)c(Cl)c2)c1N`, for which the inhibition in assay [6] worked out at 15.6%. Moreover, the percent fibril formation relative to control in assay [11] stood at 84.5%.

In [6], `O=C(O)c1ccc(Cl)c(N2C(=O)C3C4CCC(C4)C3C2=O)c1` (stereo in doubt; 33) yielded an inhibition of 37.8%. Besides, the percent fibril formation relative to control in assay [11] was determined as 62.2%.

As for `O=C(O)c1cccc(-c2ccc(/C=C3/SC(=S)N(c4cccc(C(F)(F)F)c4)C3=O)o2)c1`, the inhibition in assay [6] amounted to 0%. The percent fibril formation relative to control in assay [11] is 449%.

`CSC1=NSC2=NC(=O)/C(=C\c3ccc(Cl)cc3)C(=N)N12` showed an inhibition in assay [6] of 32.9%. In assay [11], the percent fibril formation relative to control is 67.1%.

The compound `Fc1ccccc1NC(=S)N(CCCN1CCOCC1)Cc1cccnc1` registered an inhibition in assay [6] of 0.7%. Moreover, the percent fibril formation relative to control in [11] worked out at 99.3%.

For `COc1cc(C(=O)O)ccc1Oc1ccc(Cl)cc1Cl`, the Activity was 0% in assay [1]; less than 5% in assay [7]; “Not toxic” in assay [9]; 10% in [3]; 0% in assay [4]. Moreover, the viability at 50 µM in assay [8] amounted to 86%. Moreover, in assay [2], the inhibition was greater than 80%. The outcome in assay [10] was Active.

As to `Nc1nc(F)cc(Oc2ccccc2F)n1`, the inhibition in assay [6] was determined as 45.6%. Moreover, the percent fibril formation relative to control in assay [11] is 54.4%.

The compound `O=C1OC(/C=C/c2ccc(Cl)cc2Cl)=NC/1=C\c1cccs1` registered an inhibition in assay [6] of 0%. In [11], the percent fibril formation relative to control stood at 294%.

With `O=c1/c(=C\c2ccccc2Cl)sc2nc3ccccc3n12`, in [6], the inhibition was determined as 29.1%. The percent fibril formation relative to control in assay [11] turned out to be 71%.

With `O=Cc1ccc(Oc2ccccc2)c(O)c1`, the Activity in assay [1] came to 112%.

As for `Oc1ccc(-c2n[nH]c(=S)o2)cc1`, in assay [6], the inhibition came to 80.8%. Further, in [11], the percent fibril formation relative to control turned out to be 19.2%.

In assay [6], `O=C(O)C1CSC(c2ccc(Cl)cc2Cl)N1` (stereo not given) gave an inhibition of 77.7%. Further, the percent fibril formation relative to control in assay [11] stood at 22.3%.

As to `Nc1cc(O)nc(SCC(=O)N2CCOCC2)n1`, in [6], the inhibition was found to be 0%. For the same compound, in assay [11], the percent fibril formation relative to control is 112%.

In the case of `Clc1ccc2nc(-c3ccc(Cl)s3)c(NC3CCCCC3)n2c1`, in [6], the inhibition was determined as 0%. Further, in assay [11], the percent fibril formation relative to control is 138%.

In turn, `COc1ccc(C2NC(C(=O)O)CS2)cc1OC` (stereo not given) yielded an inhibition in assay [6] of 0%. Also, the percent fibril formation relative to control in [11] was 129%.

Turning to `CCC(=O)NC(c1ccc2c(c1)OCO2)c1cc(Cl)c2cccnc2c1O` (stereo not given), the inhibition in assay [6] is 58.1%. In addition, in assay [11], the percent fibril formation relative to control is 41.9%.

In [6], `O=C(NCc1ccco1)c1cc(Sc2cccc(Cl)c2)nc2ccccc12` gave an inhibition of 39.3%. Also, the percent fibril formation relative to control in [11] came to 60.7%.

In assay [6], `COc1ccc(NC(=S)N(CCCN2CCOCC2)Cc2cccs2)cc1` displayed an inhibition of 0%. For the same compound, the percent fibril formation relative to control in assay [11] came to 102%.

For the compound `Oc1ccc(Nc2nc(-c3ccc(Cl)cc3)nc3ccccc23)cc1`, the inhibition in assay [6] was 4.06%. Also, in [11], the percent fibril formation relative to control was 96%.

`O=c1c2sccc2n(Cc2ccc(F)cc2Cl)c(=O)n1-c1cc(F)ccc1F` displayed an inhibition in assay [6] of 0%. For the same compound, in [11], the percent fibril formation relative to control came to 117%.

On to `OCc1ccc(Oc2ccc(Cl)cc2Cl)c(O)c1`, for which the Activity in assay [1] is 11.5%; in assay [7] it was less than 5%; in assay [9] it was “Not toxic”; in assay [3], 12%; in assay [4] it was 2.6%. In [8], the viability at 50 µM came out at 86%. In [2], the inhibition was greater than 80%. Moreover, the outcome in [10] was Active.

In the case of `O=C(O)CCc1nc(-c2cccs2)no1`, the inhibition in [6] amounted to 67.9%. In addition, the percent fibril formation relative to control in [11] amounted to 32.1%.

`O=C(O)c1ccc(Oc2ccc([N+](=O)[O-])cc2[N+](=O)[O-])c(O)c1` returned an Activity in assay [1] of 75%.

Take `CCOC(=O)c1c(N)sc(C(=O)NC2CCCCC2)c1C`: in assay [6], the inhibition is 41.9%. Further, the percent fibril formation relative to control in assay [11] stood at 58.1%.

For `NC(=O)CSc1ncc(-c2ccc(Cl)cc2)[nH]1`, the inhibition in assay [6] came out at 60.8%. In [11], the percent fibril formation relative to control came out at 39.2%.

In the case of `O=C(NC1CC1)c1cc(Sc2cccc(Cl)c2)nc2ccccc12`, the inhibition in assay [6] worked out at 58.2%. The percent fibril formation relative to control in assay [11] was determined as 41.8%.

In assay [6], `O=C(O)C1CSC(c2c(F)cccc2Cl)N1` (stereo not given) gave an inhibition of 79.7%. Also, the percent fibril formation relative to control in [11] amounted to 20.3%.

With `CCc1ccc(Oc2cc(F)nc(N)n2)cc1`, the inhibition in assay [6] amounted to 9.71%. In addition, in [11], the percent fibril formation relative to control worked out at 10.4%.

Turning to `O=C(Nc1nnc[nH]1)c1c(Cl)ccc(Cl)c1Cl`, the inhibition in [6] is 88.5%; in assay [2], greater than 80%. Besides, the Activity in assay [7] was less than 5%; in assay [9] it was “Not toxic”; in assay [3] it was 11%; in assay [4] it was 3.6%. Also, the viability at 50 µM in [8] was determined as 86%. Further, the outcome in assay [10] was Active. For the same compound, in assay [11], the percent fibril formation relative to control was found to be 11.5%.

`O=C(Nc1c2c(nn1-c1ccc(F)cc1)C[S+]([O-])C2)c1ccccc1F` (stereo not given): the inhibition in [6] was found to be 0%. Further, in assay [11], the percent fibril formation relative to control came to 104%.

On to `CCCCN(CC)Cc1c(C)nc2ccc(Cl)cc2c1O`, for which the inhibition in [6] is 20.3%. Further, the percent fibril formation relative to control in assay [11] was 79.7%.

For `Cc1ccc(/C=c2/sc3nc4ccccc4n3c2=O)cc1`, in assay [6], the inhibition was found to be 0%. The percent fibril formation relative to control in [11] amounted to 125%.
